Broadly, the inhibition is the share of the control response that was lost under treatment. Read a high inhibition as strong suppression. As a reminder, the IC50 is the concentration needed to halve the response being measured. A lower IC50 goes with greater potency. A word on the Ki: it is a measure of affinity in units of concentration, obtained from inhibition or displacement. High values mean a looser hold on the target, low ones a stronger hold on the target.

The record followed here is ChEMBL document CHEMBL1140051, “Discovery of novel Cdc25 phosphatase inhibitors with micromolar activity based on the structure-based virtual screening” (J Med Chem, 2008).

Each structure is given as a SMILES string.

Experiment [1] deals with T1, M-phase inducer phosphatase 1 (Homo sapiens) (UniProt P30304).
T1 sequence (whole entry): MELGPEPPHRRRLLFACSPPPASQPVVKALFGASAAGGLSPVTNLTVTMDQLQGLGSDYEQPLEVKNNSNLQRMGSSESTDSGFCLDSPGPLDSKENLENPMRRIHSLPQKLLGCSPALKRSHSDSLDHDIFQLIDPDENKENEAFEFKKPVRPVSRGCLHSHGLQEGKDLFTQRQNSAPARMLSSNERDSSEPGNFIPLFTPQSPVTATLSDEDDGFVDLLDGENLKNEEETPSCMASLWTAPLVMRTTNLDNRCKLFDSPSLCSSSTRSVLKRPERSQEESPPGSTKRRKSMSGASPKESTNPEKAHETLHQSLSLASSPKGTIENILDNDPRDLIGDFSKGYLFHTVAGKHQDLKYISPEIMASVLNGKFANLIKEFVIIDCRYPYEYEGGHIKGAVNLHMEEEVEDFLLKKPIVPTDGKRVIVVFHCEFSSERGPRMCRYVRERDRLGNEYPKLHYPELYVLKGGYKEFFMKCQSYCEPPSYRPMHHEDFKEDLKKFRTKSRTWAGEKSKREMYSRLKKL
The experiment can be described thus: Inhibition of Cdc25A (336-523) expressed in Escherichia coli at 50 uM.

Experiment [2] has as its target T2, M-phase inducer phosphatase 2 (Homo sapiens) (UniProt P30305).
T2 sequence (whole entry): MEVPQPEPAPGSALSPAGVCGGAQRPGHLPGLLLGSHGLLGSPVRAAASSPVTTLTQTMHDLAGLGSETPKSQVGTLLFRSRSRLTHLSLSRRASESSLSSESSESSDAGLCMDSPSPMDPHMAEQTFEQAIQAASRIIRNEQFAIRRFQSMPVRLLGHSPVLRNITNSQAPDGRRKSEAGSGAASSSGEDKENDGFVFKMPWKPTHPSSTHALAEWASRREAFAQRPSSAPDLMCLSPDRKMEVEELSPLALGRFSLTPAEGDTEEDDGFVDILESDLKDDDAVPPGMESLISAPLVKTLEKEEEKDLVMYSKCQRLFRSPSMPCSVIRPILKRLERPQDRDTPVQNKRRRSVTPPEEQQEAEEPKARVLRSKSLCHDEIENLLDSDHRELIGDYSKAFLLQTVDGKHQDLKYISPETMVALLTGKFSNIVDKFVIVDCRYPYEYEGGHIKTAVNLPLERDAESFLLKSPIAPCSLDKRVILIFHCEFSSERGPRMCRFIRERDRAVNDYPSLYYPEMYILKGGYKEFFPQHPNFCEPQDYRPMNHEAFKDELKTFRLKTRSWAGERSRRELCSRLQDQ
Nature of the experiment: Inhibition of Cdc25B (378-566) expressed in Escherichia coli at 50 uM.

The target of experiment [3] is T3, M-phase inducer phosphatase 1 (Homo sapiens, UniProt P30304).
T3 sequence (P30304 whole entry): T1 sequence (whole entry)
The experiment can be described thus: Inhibition of Cdc25A (336-523) expressed in Escherichia coli. The method in brief: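 Inhibitor added in DMSO. 20 min at room temperature, stopped with 1 mM orthovanadate (final). IC50 determined at least three times and averaged.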

Experiment [4] concerns the target T4, M-phase inducer phosphatase 2 (Homo sapiens, UniProt P30305).
T4 sequence (P30305 whole entry): T2 sequence (whole entry)
The experiment can be described thus: Inhibition of Cdc25B (378-566) expressed in Escherichia coli.

The target in experiment [5] is T3, M-phase inducer phosphatase 1. Nature of the experiment: Binding affinity to Cdc25A (336-523) expressed in Escherichia coli by steady-state kinetic assay.
Experiment [6] in a line: Inhibition of Cdc25A R501A mutant.
Experiment [7] in a line: Inhibition of Cdc25A R501K mutant.
The nature of experiment [8]: Inhibition of Cdc25B R544A mutant.
Experiment [9] can be described thus: Inhibition of Cdc25B R544K mutant.

In the case of `C=CCn1c(SCC(=O)c2ccc(O)c(O)c2)nnc1-c1cccc(Cl)c1`, the inhibition in [1] and in experiment [2] was over 70% in each case. For the same compound, the IC50 was 3.28 µM in experiment [3] and 4.67 µM in experiment [4].
With `Cc1ccc(NC2=NC(=O)/C(=C/C=C/c3ccco3)S2)cc1C`, the inhibition in experiment [1] and in experiment [2] was over 70% each time.
Take `N#CC1=C(S)N(c2ccccc2)C(/C=C/c2ccc(-c3ccc(Cl)cc3)o2)NC1=O` (configuration not stated): the inhibition in experiment [1] and in [2] was over 70% each time. The IC50 was found to be 3.31 µM in experiment [3] and 12.6 µM in experiment [4]. In [5], this compound yielded a Ki of 29.2 µM.
With `CC1=C(SCCO)C(=O)c2ccccc2C1=O`, the IC50 in experiment [3] stood at 4.56 µM; in experiment [4], 23.6 µM.
With `COc1ccc(-n2nnc(SCC(=O)c3ccc(O)c(O)c3)n2)cc1`, the inhibition in experiment [1] and in [2] was over 70% in each case. Moreover, the IC50 came to 4.07 µM in [3]; 14.2 µM in [4]; 12.1 µM in experiment [6]; 6.09 µM in [7]; 16 µM in [8]; 17.4 µM in [9]. In addition, the Ki in experiment [5] came to 20.4 µM.
Take `Cc1ccc(-c2nnc(SCC(=O)c3ccc(O)c(O)c3)n2-c2ccc(Cl)cc2)cc1`: the inhibition in experiment [1] and in [2] was over 70% each time.
Take `Cc1ccc(/N=C2N=C(O)/C(=C/C=C/c3ccco3)S\2)cc1C`: the values for the IC50 in experiment [3] and in experiment [4] were 4.27 µM and 5.44 µM, respectively. The Ki in experiment [5] came out at 21.4 µM.
